≈ marks a conversion by molar mass, not a printed value.
System: Plasmodium falciparum
Assay: Antimalarial activity against asexual blood stage of Plasmodium falciparum 3D7 after 48 hrs by candle jar method
Format: functional, organism-based
Conditions: 3D7, 48 h
How it was run: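 Asexual blood-stage parasites grown in B+ human erythrocytes, RPMI-1640 with 10% heat-inactivated pooled compatible serum; exposed to graded compound concentrations in triplicate, 48 h, 37 °C. Percent parasitemia inhibition versus controls from Giemsa-stained thin smears; IC50 from concentration-response curve.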

| SMILES | IC50 |
| --- | --- |
| O=C(/C=C/c1ccc(Cl)cc1)c1ccc(-n2cccn2)cc1 | 7.76 µg/mL (≈ 25.1 µM) |
| O=C(/C=C/c1ccc(Cl)cc1)c1ccc(-n2ccnc2)cc1 | 8.26 µg/mL (≈ 26.8 µM) |
| O=C(/C=C/c1ccc(Cl)cc1)c1ccc(-n2cncn2)cc1 | 1.52 µg/mL (≈ 4.91 µM) |
| COc1ccc(/C=C/C(=O)c2ccc(-n3nnc4ccccc43)cc2)cc1 | 6.8 µg/mL (≈ 19.1 µM) |
| COc1cc(/C=C/C(=O)c2ccc(N3CCCCC3)cc2)cc(OC)c1OC | 7.16 µg/mL (≈ 18.8 µM) |
| COc1cc(/C=C/C(=O)c2ccc(N3CCOCC3)cc2)cc(OC)c1OC | 4.6 µg/mL (≈ 12 µM) |
| COc1cc(/C=C/C(=O)c2ccc(-n3cncn3)cc2)cc(OC)c1OC | 8.03 µg/mL (≈ 22 µM) |
| O=C(/C=C/c1ccc(Cl)cc1)c1ccc(-n2cccc2)cc1 | 2.93 µg/mL (≈ 9.52 µM) |
| COc1ccc(/C=C/C(=O)c2ccc(-n3cccn3)cc2)cc1 | 12.3 µg/mL (≈ 40.5 µM) |
| O=C(/C=C/c1ccc(Cl)cc1)c1ccc(N2CCOCC2)cc1 | 9.1 µg/mL (≈ 27.8 µM) |

The remaining lines, values ahead:

| IC50 | SMILES |
| --- | --- |
| 5.15 µg/mL (≈ 15.8 µM) | O=C(/C=C/c1ccc(Cl)cc1)c1ccc(N2CCCCC2)cc1 |
| 6.01 µg/mL (≈ 19.3 µM) | O=C(/C=C/c1ccc(Cl)cc1)c1ccc(N2CCCC2)cc1 |
| 6 µg/mL (≈ 16.5 µM) | COc1cc(/C=C/C(=O)c2ccc(-n3cccn3)cc2)cc(OC)c1OC |
| 2.5 µg/mL (≈ 6.95 µM) | O=C(/C=C/c1ccc(Cl)cc1)c1ccc(-n2nnc3ccccc32)cc1 |

— ChEMBL document CHEMBL1141666, “Synthesis of novel substituted 1,3-diaryl propenone derivatives and their antimalarial activity in vitro” (Eur J Med Chem, 2008)
